Test results taken from ChEMBL document CHEMBL4842351, “Synthesis and evaluation of novel and potent protease activated receptor 4 (PAR4) antagonists based on a quinazolin-4(3H)-one scaffold” (Eur J Med Chem, 2021).
pIC50: −log10 of the molar value.

Experiments:
[1] = biological target: T1, Proteinase-activated receptor 4 (Homo sapiens) (UniProt Q96RI0); experiment: Antagonist activity at PAR4 in human platelet-rich plasma assessed as inhibition of PAR4 AP AYPGKF-NH2-induced platelet aggregation at 0.2 uM by photo-turbidimetry assay relative to control; assay type: functional
T1 sequence (whole entry): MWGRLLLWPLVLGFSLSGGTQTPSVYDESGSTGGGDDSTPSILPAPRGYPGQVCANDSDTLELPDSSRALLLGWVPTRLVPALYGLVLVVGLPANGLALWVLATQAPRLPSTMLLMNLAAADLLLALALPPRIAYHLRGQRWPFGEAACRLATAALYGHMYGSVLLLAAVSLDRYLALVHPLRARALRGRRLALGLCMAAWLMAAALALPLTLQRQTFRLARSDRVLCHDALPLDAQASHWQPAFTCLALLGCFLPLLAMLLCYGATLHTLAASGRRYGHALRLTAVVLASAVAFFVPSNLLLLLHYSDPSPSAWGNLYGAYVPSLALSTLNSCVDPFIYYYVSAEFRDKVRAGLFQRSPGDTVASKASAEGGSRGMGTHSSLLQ
Method in brief: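 Human PRP from donated blood, spun at 160×g for 15 min, then adjusted to 3×10⁸/mL with PPP (2000×g, 15 min). Compound or saline vehicle preincubated with PRP for 5 min at 37 °C. Aggregation induced by AYPGKF-NH₂; maximal aggregation measured by light transmittance for 5 min. Percent inhibition at a single point; IC50 from ≥5 concentrations by curve fitting.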

[2] = biological target: T2, Proteinase-activated receptor 4 (Homo sapiens, UniProt Q96RI0); experiment: Antagonist activity at human PAR4 expressed in Ga15-HEK293 cells assessed as reduction in PAR4 AP AYPGKF-NH2-induced cytosolic calcium incubated for 24 hrs by FLIPR - calcium mobilization assay; assay type: functional, cell-based
T2 sequence (Q96RI0 whole entry): T1 sequence (whole entry)
Method in brief: (§1)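 HEK293/Gα15 cells stably expressing human PAR1, PAR2 or PAR4, seeded at 45,000 cells/well and grown for 24 h at 37 °C, 5% CO₂. Cells loaded with calcium dye for 60 min at 37 °C in the dark. Compounds diluted from DMSO in HBSS and preincubated in the dark at room temperature. Agonists: SFFLRR (PAR1), 2-furoyl-LIGRLO-NH₂ (PAR2), AYPGKF-NH₂ (PAR4). Fluorescence read on FLIPR; 10-point half-log curves; mean of ≥2 determinations.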

[3] = biological target: T3, Proteinase-activated receptor 1 (Homo sapiens, UniProt P25116); experiment: Antagonist activity at human PAR1 expressed in Ga15-HEK293 cells assessed as reduction in PAR1 AP SFFLRR-NH2-induced cytosolic calcium incubated for 24 hrs by FLIPR - calcium mobilization assay; assay type: functional, cell-based; method in brief: as §1
T3 sequence (P25116 whole entry): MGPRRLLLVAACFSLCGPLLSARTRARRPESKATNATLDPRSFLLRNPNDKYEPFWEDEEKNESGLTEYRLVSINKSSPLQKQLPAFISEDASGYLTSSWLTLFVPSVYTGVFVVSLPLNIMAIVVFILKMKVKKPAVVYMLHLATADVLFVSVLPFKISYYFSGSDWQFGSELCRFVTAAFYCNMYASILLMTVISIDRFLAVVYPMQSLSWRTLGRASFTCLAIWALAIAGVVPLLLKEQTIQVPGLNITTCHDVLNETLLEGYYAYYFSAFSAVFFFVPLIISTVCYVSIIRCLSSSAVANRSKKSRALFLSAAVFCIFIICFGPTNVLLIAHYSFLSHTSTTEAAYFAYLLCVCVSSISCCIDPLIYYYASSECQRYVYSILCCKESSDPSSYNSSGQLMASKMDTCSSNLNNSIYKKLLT

[4] = biological target: T4, Proteinase-activated receptor 2 (Homo sapiens, UniProt P55085); experiment: Antagonist activity at human PAR2 expressed in Ga15-HEK293 cells assessed as reduction in PAR2 AP 2-furoyl-LIGRLO-NH2-induced cytosolic calcium incubated for 24 hrs by FLIPR - calcium mobilization assay; assay type: functional, cell-based; method in brief: as §1
T4 sequence (P55085 whole entry): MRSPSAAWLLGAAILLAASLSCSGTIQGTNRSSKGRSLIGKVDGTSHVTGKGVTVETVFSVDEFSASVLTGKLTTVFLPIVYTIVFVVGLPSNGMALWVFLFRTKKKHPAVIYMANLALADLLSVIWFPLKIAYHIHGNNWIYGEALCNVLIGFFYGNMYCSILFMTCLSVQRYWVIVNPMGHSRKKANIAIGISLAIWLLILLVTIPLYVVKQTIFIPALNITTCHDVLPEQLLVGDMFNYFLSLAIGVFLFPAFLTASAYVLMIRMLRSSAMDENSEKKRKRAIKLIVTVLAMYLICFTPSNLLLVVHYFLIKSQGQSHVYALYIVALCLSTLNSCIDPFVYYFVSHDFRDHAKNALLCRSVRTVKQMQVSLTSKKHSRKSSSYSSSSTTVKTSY

| Compound | inhibition [1] [%] | further results |
| --- | --- | --- |
| Cc1cc(-c2nc3c(Cl)cc(OCCNS(=O)(=O)c4ccc(F)cc4)cc3s2)c2ncn(C)c(=O)c2c1 | 8.7 | – |
| COCn1cnc2c(-c3nc4c(s3)CCCC4)cc(C)cc2c1=O | 35.7 | – |
| Cc1cc(-c2nc3c(s2)CCCC3)c2nc(C)n(C)c(=O)c2c1 | 17 | – |
| CCOCn1cnc2c(-c3nc4c(Cl)cc(OC)cc4s3)cc(C)cc2c1=O | – | inhibition ([1]; filed as antagonist): 91.2% |
| CCn1cnc2c(-c3nc4c(s3)CCCC4)cc(C)cc2c1=O | 26.8 | – |
| COc1cc(Cl)c2nc(-c3cc(C)cc4c(=O)n(C(C)C)cnc34)sc2c1 | 15.2 | – |
| CCCCc1cc(-c2nc3c(s2)CCCC3)c2ncn(CC)c(=O)c2c1 | – | inhibition ([1]; filed as antagonist): 9.3% |
| CCCCc1cc(-c2nc3c(Cl)cc(OC)cc3s2)c2ncn(C)c(=O)c2c1 | – | inhibition ([1]; filed as antagonist): 47.6% |
| COCn1cnc2c(-c3nc4c(Cl)cc(OC)cc4s3)cc(C)cc2c1=O | – | inhibition ([1]; filed as antagonist): 45.3% |
| Cc1cc(-c2nc3c(Cl)cc(OCCNC(=O)c4ccccc4)cc3s2)c2ncn(C)c(=O)c2c1 | – | inhibition ([1]; filed as antagonist): 94.5% |
| CCc1cc(-c2nc3c(Cl)cc(OC)cc3s2)c2ncn(C)c(=O)c2c1 | – | inhibition ([1]; filed as antagonist): 92.8%; pIC50 [2]: 8.17; pIC50 [3]: < 5.50; pIC50 [4]: < 6.00 |
| Cc1cc(-c2nc3c(Cl)cc(OCCN)cc3s2)c2ncn(C)c(=O)c2c1 | 33.2 | – |

Further lines, with some results ahead:

| inhibition [1] [%] | Compound | further results |
| --- | --- | --- |
| 34.3 | Cc1cc(-c2cccc(Cl)c2Cl)c2ncn(C)c(=O)c2c1 | – |
| 20.1 | COc1cc(F)c2nc(-c3cc(C)cc4c(=O)n(C)c(C)nc34)sc2c1 | – |
| 36.5 | CCn1cnc2c(-c3nc4c(Cl)cc(OC)cc4s3)cc(C)cc2c1=O | – |
| 19.8 | Cn1cnc2c(-c3nc4c(s3)CCCC4)cccc2c1=O | – |
| 6.5 | Cc1cc(-c2ccc(F)cc2O)c2ncn(C)c(=O)c2c1 | – |
| 25.6 | COc1cc(Cl)c2nc(-c3cccc4c(=O)n(C)cnc34)sc2c1 | – |
| 39.8 | COc1cc(Cl)c2nc(-c3cc(C)cc4c(=O)n(C)c(C)nc34)sc2c1 | – |
| 21.3 | Cc1cc(-c2nc3c(Cl)cc(Cl)cc3s2)c2ncn(C)c(=O)c2c1 | – |
| 27.7 | C#CCn1cnc2c(-c3nc4c(F)cc(OC)cc4s3)cc(C)cc2c1=O | – |
